High-throughput results from PubChem BioAssay.
Rows were chosen to be rich in hits. Some 3.1% of all compounds tested hit in one or more screens of this group.
KCNK3 block: human KCNK3 channel inhibitors, primary screen, CHO cells, FluxOR thallium flux, B-score. Potassium channel subfamily K member 3 (Homo sapiens), O14649. FluxOR fluorescence; hits give low values. B-score at 10 µM. 340,000 compounds, 0.84% hits. AID 602410, 2012;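 active means B-score under library mean minus 4 SD, starting fluorescence ratio at most library mean plus 5 SD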;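 further: more negative B-score means stronger inhibition of thallium flux through KCNK3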
Target sequence (O14649 whole entry, looked up): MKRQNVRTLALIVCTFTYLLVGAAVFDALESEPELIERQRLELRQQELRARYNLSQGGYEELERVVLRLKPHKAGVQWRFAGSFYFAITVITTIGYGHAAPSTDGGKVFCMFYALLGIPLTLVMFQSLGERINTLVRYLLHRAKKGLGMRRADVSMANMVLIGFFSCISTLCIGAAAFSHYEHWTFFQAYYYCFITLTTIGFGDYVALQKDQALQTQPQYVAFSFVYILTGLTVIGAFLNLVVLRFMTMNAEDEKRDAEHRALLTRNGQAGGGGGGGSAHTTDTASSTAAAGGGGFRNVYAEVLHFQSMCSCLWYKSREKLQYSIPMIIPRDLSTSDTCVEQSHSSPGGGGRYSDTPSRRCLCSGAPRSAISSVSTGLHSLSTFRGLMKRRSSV
KCNQ1 block: inhibitors of human KCNQ1 channel, primary screen, cell-based, thallium flux, high-throughput | Potassium voltage-gated channel subfamily KQT member 1 (Homo sapiens), P51787 | CHO-K1 KCNQ1, FluxOR thallium flux fluorescence; hits give high values | B-score at 10 µM | 310,000 compounds, 1.3% hits;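 active means compounds whose thallium flux B-score, printed positive for inhibition, exceeds three library SD while starting fluorescence stays within three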;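 further: channel opened by potassium depolarization with thallium stimulus after 20 min compound exposure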
hERG protect: hERG rescue from dofetilide block, primary screen, cell-based, CHO-hERG, FluxOR thallium flux, dofetilide IC70. Voltage-gated inwardly rectifying potassium channel KCNH2 (Homo sapiens), Q12809. activation (rescue from dofetilide block), less the hit threshold, % at 10 µM. 310,000 compounds, 0.51% hits. dofetilide IC70 present. AID 1511, 2009;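 active means activation above the mean of controls blocked by dofetilide plus 5 SD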;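 further: thallium influx through hERG after potassium depolarization seen as dye fluorescence rise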
KCNK9 inh: KCNK9 potassium channel inhibitors, primary screen, HEK293 cells, thallium flux. AID 488922, 2010. FluxOR thallium flux fluorescence; hits give low values. B-score at 10 µM. 310,000 compounds, 1.2% hits;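 active means ratio B-score over 3 SD below the library mean, with starting fluorescence within 5 SD of its mean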;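 further: negative B-score means less thallium flux so channel inhibition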
KCNQ1 act: potentiators or activators of KCNQ1 channel, primary screen, cell-based, thallium flux, high-throughput. CHO-K1 KCNQ1, thallium flux FluxOR fluorescence; hits give high values. Potassium voltage-gated channel subfamily KQT member 1 (Homo sapiens), P51787. AID 2648, 2010. B-score at 10 µM. 310,000 compounds, 0.35% hits;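 active means fluorescence ratio B-score, a plate-corrected score, at least three library SD, with initial intensity B-score within 5 SD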
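assay system = KCNQ1-transfected CHO-K1 cells | medium = assay buffer with matched DMSO | probe or stimulus = depolarizing K+/Tl+ stimulus, K2SO4 and Tl2SO4 each 12.5 mM in 5x stock | dosing = single dose | incubation = dye 90 min, compound 20 min, room temperature | detection = kinetic FluxOR fluorescence, 10 s baseline plus 110 s post-stimulus | evaluation = ratio B score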
KCNK9 inh conf: KCNK9 potassium channel inhibitors, confirmation, HEK293 cells, thallium flux, duplicate | shares compounds with KCNK9 inh | FluxOR thallium flux fluorescence | inhibition, % at 10 µM | 4,900 compounds, 43% hits;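 active means thallium signal inhibited by more than 5 SD of the compound-free buffer control wells, on both duplicate plates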;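 further: 0% = assay buffer control wells without compound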
Kir2-1 spec: mouse Kir2.1 channel inhibition, confirmation, selectivity assay for KCNK9 modulator project, cell-based, HEK293, thallium flux | shares compounds with KCNK9 inh | inhibition, % at 10 µM | 4,900 compounds, 4% hits | Kir2.1 cells, FluxOR thallium flux fluorescence;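 active means thallium signal drop more than 5 SD beyond the mean of the no-compound control wells, seen in both duplicate plates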;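 further: signal is fluorescence rise after thallium addition divided by baseline fluorescence; plate controls were assay buffer only for no effect and full block by chlorpromazine control for full effect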
HEK293 Tl ctr: thallium flux in non-induced HEK293 cells, confirmation, counter-screen for KCNK9 inhibitor project, cell-based, second counter screen, non-induced KCNK9-HEK293 | shares compounds with KCNK9 inh | FluxOR thallium flux | inhibition, % at 10 µM | 4,900 compounds, 40% hits;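 active means thallium signal drop beyond 5 SD of the untreated control mean, on both duplicate plates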;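 further: plate controls were buffer only IC0 wells for no effect and SID17386958 at its maximal inhibitory level for full effect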
An asterisk follows results filed as active; i = inactive; . = no result given.

SMILES	KCNK3 block	KCNQ1 block	hERG protect	KCNK9 inh	KCNQ1 act	KCNK9 inh conf	Kir2-1 spec	HEK293 Tl ctr
CCCC(=O)OC(C(=O)Nc1cc(C(F)(F)F)ccc1Cl)c1ccccc1 (centres undefined)	i	i	-12	-13*	i	46%*	i	46%*
CCCC[C@@H]1C[C@H]1[C@@H](NC(=O)c1ccco1)c1ccc(Cl)cc1	i	i	-9	i	i	.	.	.
CCN1CCN(C(=O)c2cc3c(s2)-c2c(C)cccc2OC3)CC1	i	i	-11	i	i	.	.	.
O=C(O)c1cccc(CN2C(=O)S/C(=C/c3cccc([N+](=O)[O-])c3)C2=O)c1	i	i	-16	i	i	i	i	i
N#CCCCc1cc2ccccc2cn1	i	.	.	.	.	.	.	.
O=c1c(C(c2ccc(O)cc2)c2c(O)nc3n(c2=O)CCCS3)c(O)nc2n1CCCS2	i	i	-1	i	i	.	.	.
CCc1noc(C)c1C(=O)NNC(=O)c1ccccc1F	i	i	-5	i	i	.	.	.
COc1ccc(C(=O)C2CC2c2ccc3c(c2)OCO3)cc1 (centres undefined)	i	i	-8	i	i	i	i	30%*
O=C(Nc1ccccc1N1CCOCC1)c1cccc2c(Br)cccc12	i	i	-2	i	i	i	i	i
COc1ccc(OC)c(NC(=O)CSc2ccc(-c3cccnc3)nn2)c1	i	i	-6	i	i	.	.	.
O=S(=O)(c1ccc(Br)s1)N1CCN(CCc2ccccc2)CC1	i	.	.	.	.	.	.	.
O=C(Cn1cnc2c(NCc3ccccc3)ncnc21)NCCc1cc2ccccc2[nH]1	i	.	.	.	.	.	.	.
Cc1nc2c3ccccc3nc(NNC(=O)CCC(=O)NCCN3CCN(c4ccccc4)CC3)n2n1	i	i	-8	i	i	.	.	.
CC1CCN(c2ccccc2NC(=S)NC(=O)C(C)(C)C)CC1	i	i	-8	-10*	i	42%*	i	33%*
O=C(OCc1nnc(-c2ccccc2)o1)C12CC3CC(CC(Br)(C3)C1)C2	i	i	-14	i	i	i	i	i
COc1ccc(CC2(C)OC(c3ccccc3)=NN2C(C)=O)cc1 (centres undefined)	i	i	-11	i	i	i	i	i
Cc1cccc(C(=O)NCC(=O)N2CCOCC2)c1	i	i	-12	i	i	.	.	.
CC(=O)Nc1ccc(-c2csc(Nc3cc(C)ccn3)n2)cc1	i	i	-7	i	i	.	.	.
CCC(C)n1c(SCC(=O)NC2CCS(=O)(=O)C2)nc2ccccc2c1=O (centres undefined)	i	i	-12	i	i	.	.	.
COC(=O)C(Cc1ccccc1)NC(=O)CNS(=O)(=O)c1ccc(Br)cc1 (centres undefined)	i	i	-6	i	i	.	.	.
